Assay results from ChEMBL document CHEMBL1148969, “Lanostanoid triterpenes from Laetiporus sulphureus and apoptosis induction on HL-60 human myeloid leukemia cells” (J Nat Prod, 2004).
Activity calls are given as the source filed them. No cut-off for these calls is given here.

Tests used:
[1] = test system: HL-60; experiment: Cytotoxicity against human HL60 cells after 96 hrs by MTT assay; format: functional, cell-based; conditions: for IC50: HL-60, 96 h
How it was run: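 HL-60 promyelocytic leukemia cells; growth inhibition read by MTT; IC50 determined graphically for each experiment by curve fitting. Mean ± SEM of two independent experiments with three determinations each; ursolic acid as positive control.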

[2] = test system: HL-60; experiment: Induction apoptosis in human HL60 cells assessed as caspase 3 activity after 6 hrs; format: functional, cell-based
How it was run: (§1)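 HL-60 cells given 10 µM for 6 h; lysates with equal protein incubated with colorimetric substrate DEVD-pNA, absorbance at 405 nm. Expressed as fold increase over untreated control; representative experiment in duplicate; etoposide 10 µM positive control.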

[3] = test system: HL-60; experiment: Induction apoptosis in human HL60 cells assessed as appearance of apoptotic nuclei at 30 uM after 8 hrs by fluorescence microscopy; format: functional, cell-based
How it was run: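 Cells exposed to 30 µM for 8 h, then Hoechst 33258 (bisbenzimide) stained; apoptotic nuclei counted by fluorescence microscopy. Mean ± standard error of one experiment in triplicate, repeated once separately; etoposide as positive control.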

[4] = test system: HL-60; experiment: Induction apoptosis in human HL60 cells assessed as condensation of chromatin at 10 uM after 8 hrs by fluorescence microscopy; format: functional, cell-based
How it was run: (§2)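 HL-60 cells cultured with or without 10 µM compound for 8 h, stained with Hoechst 33258; nuclei examined by fluorescence microscopy for chromatin condensation, shrinkage and apoptotic bodies.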

[5] = test system: HL-60; experiment: Induction apoptosis in human HL60 cells assessed as appearance of apoptotic bodies at 10 uM after 8 hrs by fluorescence microscopy; format: functional, cell-based; how it was run: as §2
[6] = test system: HL-60; experiment: Induction apoptosis in human HL60 cells assessed as […] DNA fragmentation at 30 uM after 16 hrs by electrophoresis; format: functional, cell-based
How it was run: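 Cells treated 16 h at 30 µM; total cellular DNA extracted, run on 2% agarose gel, ethidium bromide stained and internucleosomal ladder viewed under UV; etoposide 3 µM positive control.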

[7] = test system: HL-60; experiment: Induction apoptosis in human HL60 cells assessed as cytochrome c release from mitochondria at 10 uM after 6 hrs by Western blot analysis; format: functional, cell-based
How it was run: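 Cells treated 6 h at 10 µM; cytosolic fraction isolated and immunoblotted with monoclonal anti-cytochrome c (band near 15 kDa); β-actin loading control.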

[8] = test system: HL-60; experiment: Induction apoptosis in human HL60 cells assessed as caspase 3 activity at 10 uM after 6 hrs relative to control; format: functional; how it was run: as §1
[9] = test system: HL-60; experiment: Induction apoptosis in human HL60 cells assessed as PARP1 cleavage at 10 uM after 6 hrs by SDS-PAGE; format: functional, cell-based
How it was run: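 After 6 h at 10 µM, equal protein from whole-cell lysates run on SDS-PAGE, blotted and probed with anti-PARP-1 monoclonal antibody detecting native 116 kDa and cleaved 85 kDa forms; etoposide positive control.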

SMILES	Activity [1]	IC50 [1]	Activity [2]	Activity [3]	Activity [4]	Activity [5]	Activity [6]	Activity [7]	fold change (FC) [8]	Activity [9]
C=C(CC[C@@H](C(=O)O)[C@H]1C[C@H](O)[C@@]2(C)C3=C(CC[C@]12C)[C@@]1(C)CC[C@H](O)C(C)(C)[C@@H]1CC3)C(C)C [SULFURENIC ACID]	Dose-dependent effect	14 µM	–	–	–	–	–	–	–	–
CC(=O)O[C@H]1CC[C@]2(C)C3=C(CC[C@H]2C1(C)C)[C@]1(C)CC[C@H]([C@@H](CCC=C(C)C)C(=O)O)[C@@]1(C)CC3 [ACETYL TRAMETENOLIC ACID]	Dose-dependent effect	31 µM	Dose-dependent effect	Active	Active	Active	Active	–	–	–
CC(C)=CCC[C@@H](C(=O)O)[C@H]1C[C@H](O)[C@@]2(C)C3=C(CC[C@]12C)[C@@]1(C)CC[C@H](O)C(C)(C)[C@@H]1CC3	Dose-dependent effect	12 µM	–	–	–	–	–	–	–	–
C[C@H]1[C@H](C)CC[C@]2(C(=O)O)CC[C@]3(C)C(=CC[C@@H]4[C@@]5(C)CC[C@H](O)C(C)(C)[C@@H]5CC[C@]43C)[C@H]12 [URSOLIC ACID]	Dose-dependent effect	21 µM	–	–	–	–	–	–	–	–
C=C(CC[C@@H](C(=O)O)[C@H]1C[C@H](OC(C)=O)[C@@]2(C)C3=C(CC[C@]12C)[C@@]1(C)CCC(=O)C(C)(C)[C@@H]1CC3)C(C)C	Dose-dependent effect	25 µM	Dose-dependent effect	–	Active	Active	Active	Active	–	–
C=C(CC[C@@H](C(=O)O)[C@H]1C[C@H](O)[C@@]2(C)C3=C(CC[C@]12C)[C@@]1(C)CCC(=O)C(C)(C)[C@@H]1CC3)C(C)C	Dose-dependent effect	407 µM	–	–	–	–	–	–	–	–
C=C(CC[C@@H](C(=O)O)[C@H]1CC[C@@]2(C)C3=C(CC[C@]12C)[C@@]1(C)CC[C@H](OC(C)=O)C(C)(C)[C@@H]1CC3)C(C)C [ACETYL EBURICOIC ACID]	Dose-dependent effect	15 µM	Dose-dependent effect	Active	Active	Active	Active	Active	7	Active
C=C(CC[C@@H](C(=O)O)[C@H]1CC[C@@]2(C)C3=C(CC[C@]12C)[C@@]1(C)CC[C@H](O)C(C)(C)[C@@H]1CC3)C(C)C [EBURICOIC ACID]	Dose-dependent effect	25 µM	Dose-dependent effect	–	Active	Active	Active	–	–	–
